Assay [1] can be described thus: inhibitors of TNFa-induced NFkB p65 translocation, primary screen, imaging, HUVEC, MLSMR starter and 10KST1 sets (AID 438;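 active = inhibition above 20% together with a positive visual image hit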;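 note: compound added about 3h40 before a 20 min TNFalpha stimulation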;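 for inhibition: signal is the nuclear over cytoplasmic p65 intensity ratio per well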). As to conditions: HUVEC TNFa-induced p65 nuclear translocation; cell count: measured here: nuclei count (cytotoxicity indicator), at 2.08 µM; inhibition: at 2 µM, stronger effect = higher value, 0% TNFa-plus-vehicle, 100% no-TNFa wells.
Assay [2] in a line: reduction of polyQ htt aggregates in cells – imaging, exon1htt(103Q)mCFP cells, high-content imaging, primary screen (AID 483;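 active = visual image review flags a hit and inhibition of aggregation exceeds 20%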;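 note: compound exposure lasted 3 days before fixation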;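 for nuclei count: percent of the per-plate median nuclei count of sample wells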). As to conditions: exon1htt(103Q)mCFP cell line, aggregate imaging, at 2 µM; inhibition of aggregation: stronger effect = higher value; nuclei count: measured here: cell count, toxicity.
Assay [3] in a line: endothelial E-selectin expression blockers – imaging, HUVEC, immunofluorescence, MLSMR starter and 10KST1 sets, primary screen (AID 487;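 active = visually confirmed hit in the image check and inhibition above 20%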;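 for inhibition: signal is fraction of cell area covered by stained E-selectin grains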;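 for nuclei count: 100% = median nuclei count of all wells on the same plate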). As to conditions: HUVEC TNFalpha-induced E-selectin immunofluorescence imaging, at 2 µM; inhibition: stronger effect = higher value; nuclei count: measured here: cell number, toxicity.
In assay [4] the target is Voltage-gated potassium channel subunit beta-2 (Rattus norvegicus) (UniProt P62483). The assay can be described thus: inhibitors of rat Kvbeta2 reductase activity – biochemical, NADPH fluorescence, primary screen (AID 622;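 active = fluorescence slope higher than the sample average by over 3 SD, cut at about -0.22 in these data, passing the limit was not always enough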;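 note: slope of raw intensity against log time taken from 70 to 1610 s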). The following applies: recombinant KvBeta, 4-cyanobenzaldehyde reduction, at 10 µM, stronger effect = higher value.
Chain of Voltage-gated potassium channel subunit beta-2 (Rattus norvegicus) (P62483 whole entry, looked up): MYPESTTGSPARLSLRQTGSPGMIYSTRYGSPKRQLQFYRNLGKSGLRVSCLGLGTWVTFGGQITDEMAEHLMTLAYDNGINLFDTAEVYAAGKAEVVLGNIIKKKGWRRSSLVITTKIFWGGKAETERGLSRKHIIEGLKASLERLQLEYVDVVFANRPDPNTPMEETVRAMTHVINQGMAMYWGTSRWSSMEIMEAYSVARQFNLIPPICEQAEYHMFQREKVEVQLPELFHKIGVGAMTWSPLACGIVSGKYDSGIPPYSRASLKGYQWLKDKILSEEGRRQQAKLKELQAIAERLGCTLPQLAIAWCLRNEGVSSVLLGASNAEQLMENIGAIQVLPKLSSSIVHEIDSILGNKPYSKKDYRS
For assay [5] the target is unchanged. The assay can be described thus: enhancers of rat Kvbeta2 NADPH turnover – biochemical, NADPH fluorescence, primary screen (AID 623;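 active = NADPH fluorescence slope more negative than the mean of all samples by about 3 SD, 99.7% confidence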;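 note: fluorescence intensity change per second fitted from 20 to 320 s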). As to conditions: Recombinant KvBeta, NADPH fluorescence decrease slope, 10 min; at 10 µM; stronger effect = lower value.
Assay [6] addresses Muscarinic acetylcholine receptor M4 (Homo sapiens) (UniProt P08173). The assay can be described thus: M4-linked GIRK flux change, two-sided – cell-based, HEK293 M4/GIRK, thallium flux, BTC-AM, M4 allosteric agonist project, primary screen (AID 625).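 Note: thallium influx through GIRK channels coupled to M4 in HEK293 cells with BTC-AM dye.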 As to conditions: at 10 µM, actives lie on both sides. In a few lines:
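Material – HEK293 cells with M4 receptor and GIRK channels · Buffer or medium – pH 7.3 thallium assay buffer · Doses – one dose, 10 µM final · Timing – cells overnight at 37 °C, BTC-AM loading 1 h, reads 2 min total · Measured by – kinetic fluorescence with BTC-AM dye · Controls – carbachol and DMSO controls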

The nature of assay [7]: blockers of RIG-like receptor reporter activation – cell-based, Sendai virus stimulus, luciferase, 10K MLSCN set, TLR/RLR signaling modifier project, primary screen (AID 602276;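 active = inhibition at or above 50% at 10 µM; inactive = inhibition below 50%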;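 note: firefly luciferase from ISG56 promoter only with Renilla not read in this screen; 0% = Sendai virus plus DMSO and 100% = medium plus DMSO without virus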). As to conditions: HEK293 RL24 IRF3 luciferase reporter, at 10 µM, stronger effect = higher value. For orientation: A reporter such as luciferase makes a cellular process visible.
The nature of assay [8]: TLR3 IRF3 reporter activation blockers – cell-based, poly I:C stimulus, luciferase, 10K MLSCN set, primary screen (AID 602277;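 active = inhibition of the reporter signal at or above 50%; inactive = inhibition below 50%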). The following applies: HEK293-TLR3 RL24 IRF3 luciferase reporter, at 10 µM, stronger effect = higher value.

Structures are written as SMILES. Activity calls are given as the source filed them.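 Rule for the calls, unless noted: active = fluorescence slope after compound addition differing from the mean of all tested samples at 99.7% confidence, mostly higher but some lower; inactive = the rest.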

Chain of Muscarinic acetylcholine receptor M4 (Homo sapiens) (P08173 whole entry, looked up): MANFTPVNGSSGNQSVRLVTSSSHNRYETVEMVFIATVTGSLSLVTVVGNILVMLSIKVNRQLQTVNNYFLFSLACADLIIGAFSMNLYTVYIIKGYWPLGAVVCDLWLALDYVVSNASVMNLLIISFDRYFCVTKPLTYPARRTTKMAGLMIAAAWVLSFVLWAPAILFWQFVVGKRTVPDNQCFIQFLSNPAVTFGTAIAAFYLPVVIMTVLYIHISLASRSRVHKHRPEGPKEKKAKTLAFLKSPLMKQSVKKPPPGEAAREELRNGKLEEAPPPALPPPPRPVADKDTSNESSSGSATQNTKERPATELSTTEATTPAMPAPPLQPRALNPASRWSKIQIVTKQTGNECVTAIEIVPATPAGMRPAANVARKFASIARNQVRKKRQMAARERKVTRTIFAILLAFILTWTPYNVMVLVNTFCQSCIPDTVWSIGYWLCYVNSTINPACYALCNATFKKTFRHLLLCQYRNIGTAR

With `CCc1ccccc1NC(=O)CN(c1cccc(OC)c1)S(C)(=O)=O`, the cell count in assay [1] is 345. Further, the inhibition (commonly the change of the read-out against control, counted positive when it falls) in assay [1] is 2.5% (inactive); in assay [3], -28.2% (inactive); in assay [7], -7.55% (inactive); in assay [8] it was -6.22% (inactive). In addition, in assay [2], the inhibition of aggregation was -3.1% (inactive). Also, the nuclei count in assay [2] turned out to be 99%; in assay [3], 111%. In addition, the fluorescence slope in assay [4] is -0.544 (inactive); in assay [6], 0.00451 (inactive). Moreover, in assay [5], the NADPH fluorescence slope was -7.9e-05 (inactive).
Regarding `CN1C(=O)CSc2ccc(NC(=O)N3CCN(c4ccccn4)CC3)cc21`, in assay [1], the cell count is 589. For the same molecule, the inhibition in assay [1] was -16.4% (inactive); in assay [3], -57.6% (inactive); in assay [7], -6.76% (inactive); in assay [8], 21.6% (inactive). In assay [2], the inhibition of aggregation was -49% (inactive). Further, the nuclei count came to 76.7% in assay [2] and 112% in assay [3]. The fluorescence slope in assay [4] is -0.455 (inactive); in assay [6] it was 0.00601 (inactive). Besides, in assay [5], the NADPH fluorescence slope is 8e-05 (inactive).
In the case of `COc1cccc2cc(C(=O)N3CCN(C45CC6CC(CC(C6)C4)C5)CC3)c(=O)oc12`, the cell count in assay [1] was determined as 213. Besides, the inhibition was 9.1% (inactive) in assay [1], 43.8% (inactive) in assay [3], 5.81% (inactive) in assay [7] and 21.6% (inactive) in assay [8]. Further, in assay [2], the inhibition of aggregation was 17.3% (inactive). In addition, the nuclei count turned out to be 71.5% in assay [2] and 85.2% in assay [3]. Besides, the fluorescence slope was -0.443 (inactive) in assay [4] and 0.00456 (inactive) in assay [6]. Further, the NADPH fluorescence slope in assay [5] is 2.5e-05 (inactive).
Consider `CCSc1nnc(NC(=O)c2cc(C)oc2C)s1`, for which, in assay [1], the cell count was 352. The inhibition in assay [1] is -1.4% (inactive); in assay [3], 5.1% (inactive); in assay [7], -35.9% (inactive); in assay [8] it was -83.6% (inactive). In addition, the inhibition of aggregation in assay [2] was 5.7% (inactive). In addition, the figures for the nuclei count in assay [2] and in assay [3] were 98.6% and 56.1%, respectively. Further, the fluorescence slope is -0.451 (inactive) in assay [4] and 0.00476 (inactive) in assay [6]. The NADPH fluorescence slope in assay [5] is -4.1e-07 (inactive).
`Cc1cccc(OCC(=O)Nc2ccccc2N2CCN(C(=O)C(C)C)CC2)c1C`: the cell count in assay [1] stood at 232. In addition, the inhibition was -21.4% (inactive) in assay [1], -26.3% (inactive) in assay [3], 15.5% (inactive) in assay [7] and 25.9% (inactive) in assay [8]. Also, the inhibition of aggregation in assay [2] is 6% (inactive). In addition, the nuclei count in assay [2] turned out to be 73.8%; in assay [3], 68.6%. Further, the fluorescence slope in assay [4] is -0.585 (inactive); in assay [6], 0.00511 (inactive). The NADPH fluorescence slope in assay [5] is -2.3e-05 (inactive).
For the molecule `Cc1ccccc1CN1CCNC1=O`, the cell count in assay [1] amounted to 624. For the same molecule, the inhibition in assay [1] is 40.3% (active); in assay [3], -69.6% (inactive); in assay [7], 23.3% (inactive); in assay [8], 26.8% (inactive). In assay [2], the inhibition of aggregation was 7% (inactive). In addition, the nuclei count came out at 88.7% in assay [2] and 138% in assay [3]. Besides, the fluorescence slope in assay [4] was -0.558 (inactive); in assay [6], 0.00621 (inactive). For the same molecule, the NADPH fluorescence slope in assay [5] is -4e-05 (inactive).
In the case of `CC1Cc2cc(/C(O)=C3/C(=O)C(=O)N(CCN4CCOCC4)C3c3cccc(O)c3)ccc2O1` (configuration not stated), the cell count in assay [1] is 576. Also, the inhibition was -2.7% (inactive) in assay [1], -18.4% (inactive) in assay [3], -19.1% (inactive) in assay [7] and -6.57% (inactive) in assay [8]. Further, the inhibition of aggregation in assay [2] was -17.8% (inactive). Also, the nuclei count is 105% in assay [2] and 94.9% in assay [3]. In addition, the fluorescence slope in assay [4] is -0.573 (inactive); in assay [6], 0.00539 (inactive). For the same molecule, in assay [5], the NADPH fluorescence slope is -8.9e-05 (inactive).
On to `Cc1c(C(=O)O)oc2ccc(S(=O)(=O)NCc3ccccc3)cc12`, for which the cell count in assay [1] was 675. For the same molecule, the inhibition in assay [1] is -4.8% (inactive); in assay [3], -38.4% (inactive); in assay [7], -0.0664% (inactive); in assay [8] it was 11.8% (inactive). In assay [2], the inhibition of aggregation is 21.7% (inactive). For the same molecule, the figures for the nuclei count in assay [2] and in assay [3] were 108% and 110%, respectively. The fluorescence slope in assay [4] was -0.432 (inactive); in assay [6], 0.00586 (inactive). The NADPH fluorescence slope in assay [5] was 4.7e-05 (inactive).
For `Cn1c2c(c(=O)[nH]c1=O)C(NC(=O)c1ccco1)(C(F)(F)F)C(=O)N2` (configuration not stated), the cell count in assay [1] turned out to be 618. Moreover, the inhibition was 8.2% (inactive) in assay [1], -95% (inactive) in assay [3], -2.84% (inactive) in assay [7] and 6.27% (inactive) in assay [8]. Further, the inhibition of aggregation in assay [2] was -9.2% (inactive). For the same molecule, the nuclei count was determined as 108% in assay [2] and 135% in assay [3]. Also, the fluorescence slope in assay [4] is -0.542 (inactive); in assay [6], 0.00391 (inactive). Moreover, the NADPH fluorescence slope in assay [5] was -6.4e-05 (inactive).
For the molecule `COc1ccc(OC)c(CNC(=O)CCN2C(=O)COc3ccccc32)c1`, the cell count in assay [1] is 663. In addition, the inhibition in assay [1] is 14.4% (inactive); in assay [3] it was -29.9% (inactive); in assay [7], -19.9% (inactive); in assay [8], -11.1% (inactive). For the same molecule, in assay [2], the inhibition of aggregation is 21.7% (inactive). The values for the nuclei count in assay [2] and in assay [3] were 64% and 110%, respectively. Also, the figures for the fluorescence slope in assay [4] and in assay [6] were -0.479 (inactive) and 0.00555 (inactive), respectively. For the same molecule, the NADPH fluorescence slope in assay [5] was -6e-05 (inactive).
For the molecule `CCOC(=O)c1c(C)oc2c1c(C=NCc1ccccn1)c(O)c1ccccc12`, the cell count in assay [1] is 738. In addition, the inhibition in assay [1] was 4.7% (inactive); in assay [3], -112% (inactive); in assay [7], 8.4% (inactive); in assay [8] it was 29.2% (inactive). For the same molecule, the inhibition of aggregation in assay [2] is 7.3% (inactive). Further, the nuclei count in assay [2] came out at 84.9%; in assay [3], 124%. The fluorescence slope is -0.322 (inactive) in assay [4] and 0.00123 (inactive) in assay [6]. Moreover, the NADPH fluorescence slope in assay [5] was -2.5e-05 (inactive).
With `CCNC(=O)c1ccc(NS(=O)(=O)c2ccccc2)cc1`, in assay [1], the cell count came out at 340. In addition, the inhibition in assay [1] was -4.8% (inactive); in assay [3], -44.8% (inactive); in assay [7], 13.3% (inactive); in assay [8] it was 12.4% (inactive). For the same molecule, the inhibition of aggregation in assay [2] is 16% (inactive). Also, the nuclei count turned out to be 123% in assay [2] and 102% in assay [3]. For the same molecule, the fluorescence slope in assay [4] is -0.551 (inactive); in assay [6] it was 0.00291 (inactive). Besides, the NADPH fluorescence slope in assay [5] was -0.000105 (inactive).

Values taken from PubChem BioAssay.
